Assay results as given in ChEMBL document CHEMBL1933013, “Synthesis, SAR, and preliminary mechanistic evaluation of novel antiproliferative N⁶,5'-bis-ureido- and 5'-carbamoyl-N⁶-ureidoadenosine derivatives” (Bioorg Med Chem, 2012).
Converted amounts (≈) assume the structure as drawn. The source made the active and inactive calls. No cut-off for these calls is given here.

How the values were obtained:
L1210 = experiment: Antiproliferative activity against mouse L1210 cells after 48 hrs; format: functional, cell-based; conditions: L1210, 48 h
Method in brief: (§1)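 Cells in growth medium grown with variable compound concentrations at 37 °C in humidified CO2-controlled atmosphere; incubation 48 h for L1210 and FM3A, 72 h for CEM, 96 h for HeLa. Cell number counted by Coulter counter; IC50 = concentration inhibiting proliferation by 50%.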

FM3A = experiment: Antiproliferative activity against mouse FM3A cells after 48 hrs; format: functional, cell-based; method in brief: as §1
CCRF-CEM = experiment: Antiproliferative activity against human CEM cells after 72 hrs; format: cell-based; method in brief: as §1
HeLa = experiment: Antiproliferative activity against human HeLa cells after 96 hrs; format: functional, cell-based; method in brief: as §1
[1] = target: Protein kinase C epsilon type (Homo sapiens) (UniProt Q02156); experiment: Inhibition of PRKCE at 10 uM after 1 hr by competitive binding assay
Method in brief: (§2)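 Single-dose competitive binding at 10 μM against immobilized ATP-site ligands (DiscoveRx): phage-tagged or HEK-293-expressed DNA-tagged kinase with ligand-loaded streptavidin magnetic beads in 20% SeaBlock, 0.17× PBS, 0.05% Tween 20, 6 mM DTT, 1 h room temperature with shaking. Beads washed, eluted with 0.5 μM free ligand for 30 min; bound kinase quantified by qPCR as % binding inhibition.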

[2] = target: Tyrosine-protein kinase Blk (Homo sapiens) (UniProt P51451); experiment: Inhibition of Blk at 10 uM after 1 hr by competitive binding assay; method in brief: as §2
[3] = target: Receptor tyrosine-protein kinase erbB-2 (Homo sapiens) (UniProt P04626); experiment: Inhibition of ErbB2 at 10 uM after 1 hr by competitive binding assay; method in brief: as §2
[4] = target: T1, Bone morphogenetic protein receptor type-1B (Homo sapiens, UniProt O00238); experiment: Binding affinity to BMPR1B by multi dose competitive binding assay
[5] = target: Mitogen-activated protein kinase 11 (Homo sapiens) (UniProt Q15759); experiment: Inhibition of MAPK11 at 10 uM after 1 hr by competitive binding assay; method in brief: as §2
[6] = target: T1, Bone morphogenetic protein receptor type-1B; experiment: Inhibition of BMPR1B at 10 uM after 1 hr by competitive binding assay; method in brief: as §2
[7] = target: Serine/threonine-protein kinase Nek2 (Homo sapiens) (UniProt P51955); experiment: Inhibition of NEK2 at 10 uM after 1 hr by competitive binding assay; method in brief: as §2
[8] = target: Tyrosine-protein kinase ABL1 (Homo sapiens) (UniProt P00519); experiment: Inhibition of ABL1 at 10 uM after 1 hr by competitive binding assay; method in brief: as §2
[9] = target: Tyrosine-protein kinase Tec (Homo sapiens) (UniProt P42680); experiment: Inhibition of TEC at 10 uM after 1 hr by competitive binding assay; method in brief: as §2
[10] = target: Epidermal growth factor receptor (Homo sapiens) (UniProt P00533); experiment: Inhibition of EGFR at 10 uM after 1 hr by competitive binding assay; method in brief: as §2
[11] = target: Serine/threonine-protein kinase DCLK1 (Homo sapiens) (UniProt O15075); experiment: Inhibition of DCLK1 at 10 uM after 1 hr by competitive binding assay; method in brief: as §2
[12] = target: Myosin light chain kinase (Homo sapiens) (UniProt Q32MK0); experiment: Inhibition of MYLK3 at 10 uM after 1 hr by competitive binding assay; method in brief: as §2
[13] = target: Myosin light chain kinase family member 4 (Homo sapiens) (UniProt Q86YV6); experiment: Inhibition of MYLK4 at 10 uM after 1 hr by competitive binding assay; method in brief: as §2
[14] = target: NT-3 growth factor receptor (Homo sapiens) (UniProt Q16288); experiment: Inhibition of NTRK3 at 10 uM after 1 hr by competitive binding assay; method in brief: as §2
[15] = target: Homeodomain-interacting protein kinase 1 (Homo sapiens) (UniProt Q86Z02); experiment: Inhibition of HIPK1 at 10 uM after 1 hr by competitive binding assay; method in brief: as §2
[16] = target: MAP kinase-interacting serine/threonine-protein kinase 2 (Homo sapiens) (UniProt Q9HBH9); experiment: Inhibition of MKNK2 at 10 uM after 1 hr by competitive binding assay; method in brief: as §2
[17] = target: Receptor-type tyrosine-protein kinase FLT3 (Homo sapiens) (UniProt P36888); experiment: Inhibition of FLT-3 kinase at 10 uM after 1 hr by competitive binding assay; method in brief: as §2
[18] = target: T1, Bone morphogenetic protein receptor type-1B; experiment: Binding affinity to BMPR1B at >30 uM by multi dose competitive binding assay
[19] = Antiproliferative activity against human NCI60 cells; format: functional, cell-based
[20] = target: Inhibitor of nuclear factor kappa-B kinase subunit alpha (Homo sapiens) (UniProt O15111); experiment: Inhibition of IKKalpha at 10 uM after 1 hr by competitive binding assay; method in brief: as §2
[21] = target: Tyrosine-protein kinase BTK (Homo sapiens) (UniProt Q06187); experiment: Inhibition of BTK at 10 uM after 1 hr by competitive binding assay; method in brief: as §2
[22] = target: Serine/threonine-protein kinase PAK 3 (Homo sapiens) (UniProt O75914); experiment: Inhibition of PAK3 at 10 uM after 1 hr by competitive binding assay; method in brief: as §2
[23] = target: Ribosomal protein S6 kinase alpha-1 (Homo sapiens) (UniProt Q15418); experiment: Inhibition of RPS6KA1 kinase at 10 uM after 1 hr by competitive binding assay; method in brief: as §2
[24] = target: MAP/microtubule affinity-regulating kinase 3 (Homo sapiens) (UniProt P27448); experiment: Inhibition of MARK3 at 10 uM after 1 hr by competitive binding assay
[25] = target: Casein kinase I isoform gamma-2 (Homo sapiens) (UniProt P78368); experiment: Inhibition of CSNK1G2 at 10 uM after 1 hr by competitive binding assay; method in brief: as §2
[26] = target: Casein kinase II subunit alpha' (Homo sapiens) (UniProt P19784); experiment: Inhibition of CSNK2A2 at 10 uM after 1 hr by competitive binding assay; method in brief: as §2
[27] = target: Non-receptor tyrosine-protein kinase TYK2 (Homo sapiens) (UniProt P29597); experiment: Inhibition of TYK2 at 10 uM after 1 hr by competitive binding assay; method in brief: as §2

Compound | IC50 (L1210) [µg/mL] | IC50 (FM3A) [µg/mL] | IC50 (CCRF-CEM) [µg/mL] | IC50 (HeLa) [µg/mL] | further results
CNC(=O)OC[C@H]1O[C@@H](n2cnc3c(NC(=O)NCc4ccccc4)ncnc32)[C@H](O[Si](C)(C)C(C)(C)C)[C@@H]1O[Si](C)(C)C(C)(C)C | 101 (≈ 147 µM) | > 200 | > 200 | 23 (≈ 33.5 µM) | 
CNC(=O)NC[C@H]1O[C@@H](n2cnc3c(NC(=O)Nc4ccc(I)cc4)ncnc32)[C@H](O[Si](C)(C)C(C)(C)C)[C@@H]1O[Si](C)(C)C(C)(C)C | 43 (≈ 54 µM) |  | 68 (≈ 85.3 µM) | 18 (≈ 22.6 µM) | 
CNC(=O)OC[C@H]1O[C@@H](n2cnc3c(NC(=O)Nc4cccc(I)c4)ncnc32)[C@H](O[Si](C)(C)C(C)(C)C)[C@@H]1O[Si](C)(C)C(C)(C)C | > 200 | > 200 | > 200 | > 200 | 
CCCCCCNC(=O)Nc1ncnc2c1ncn2[C@@H]1O[C@H](CNC(=O)NC)[C@@H](O[Si](C)(C)C(C)(C)C)[C@H]1O[Si](C)(C)C(C)(C)C | 74 (≈ 109 µM) |  | 68 (≈ 100 µM) | 74 (≈ 109 µM) | 
CNC(=O)NC[C@H]1O[C@@H](n2cnc3c(NC(=O)NCc4ccccc4)ncnc32)[C@H](O[Si](C)(C)C(C)(C)C)[C@@H]1O[Si](C)(C)C(C)(C)C | 4.6 (≈ 6.72 µM) | 9.2 (≈ 13.4 µM) | 8.3 (≈ 12.1 µM) | 3.8 (≈ 5.55 µM) | 
CNC(=O)NC[C@H]1O[C@@H](n2cnc3c(NC(=O)Nc4ccccc4)ncnc32)[C@H](O)[C@@H]1O |  |  |  |  | inhibition [1]: 38%; inhibition [2]: 32%; inhibition [3]: 35%; Kd [4]: 11.5 µM; inhibition [5]: 37%; inhibition [6]: 45%; inhibition [7]: 33%; inhibition [8]: 30%; inhibition [9]: 37%; inhibition [10]: 31%; inhibition [11]: 41%; inhibition [12]: 43%; inhibition [13]: 38%; inhibition [14]: 40%; inhibition [15]: 30%; inhibition [16]: 37%; inhibition [17]: 33%
CNC(=O)NC[C@H]1O[C@@H](n2cnc3c(NC(=O)Nc4ccc([N+](=O)[O-])cc4)ncnc32)[C@H](O[Si](C)(C)C(C)(C)C)[C@@H]1O[Si](C)(C)C(C)(C)C | ≥ 200 | > 200 | > 200 | > 200 | 
CNC(=O)NC[C@H]1O[C@@H](n2cnc3c(NC(=O)NC4CCCCC4)ncnc32)[C@H](O[Si](C)(C)C(C)(C)C)[C@@H]1O[Si](C)(C)C(C)(C)C | 20 (≈ 29.5 µM) | 8.4 (≈ 12.4 µM) | 5.2 (≈ 7.68 µM) | 11 (≈ 16.2 µM) | 
CNC(=O)NC[C@H]1O[C@@H](n2cnc3c(NC(=O)Nc4ccccc4)ncnc32)[C@H](O[Si](C)(C)C(C)(C)C)[C@@H]1O[Si](C)(C)C(C)(C)C | 3.8 (≈ 5.66 µM) | 5.9 (≈ 8.79 µM) | 8.3 (≈ 12.4 µM) | 3.2 (≈ 4.77 µM) | Activity [18]: inactive; IC50 [19]: < 10 µM
CNC(=O)OC[C@H]1O[C@@H](n2cnc3c(NC(=O)Nc4ccccc4)ncnc32)[C@H](O[Si](C)(C)C(C)(C)C)[C@@H]1O[Si](C)(C)C(C)(C)C | 160 (≈ 238 µM) | > 200 | > 200 | ≥ 200 | 
CNC(=O)OC[C@H]1O[C@@H](n2cnc3c(NC(=O)Nc4ccc(I)cc4)ncnc32)[C@H](O[Si](C)(C)C(C)(C)C)[C@@H]1O[Si](C)(C)C(C)(C)C | > 200 | > 200 | ≥ 200 | 143 (≈ 179 µM) | 
CCCNC(=O)Nc1ncnc2c1ncn2[C@@H]1O[C@H](COC(=O)NC)[C@@H](O[Si](C)(C)C(C)(C)C)[C@H]1O[Si](C)(C)C(C)(C)C | 18 (≈ 28.2 µM) | 23 (≈ 36.1 µM) | 59 (≈ 92.5 µM) | 55 (≈ 86.2 µM) | 
CNC(=O)OC[C@H]1O[C@@H](n2cnc3c(NC(=O)Nc4ccc(Cl)cc4)ncnc32)[C@H](O[Si](C)(C)C(C)(C)C)[C@@H]1O[Si](C)(C)C(C)(C)C | > 200 | > 200 | > 200 | > 200 | 
CNC(=O)OC[C@H]1O[C@@H](n2cnc3c(NC(=O)NC4CCCCC4)ncnc32)[C@H](O[Si](C)(C)C(C)(C)C)[C@@H]1O[Si](C)(C)C(C)(C)C | 74 (≈ 109 µM) | > 200 | 175 (≈ 258 µM) | 69 (≈ 102 µM) | 
CNC(=O)OC[C@H]1O[C@@H](n2cnc3c(NC(=O)Nc4ccc(OC)cc4)ncnc32)[C@H](O[Si](C)(C)C(C)(C)C)[C@@H]1O[Si](C)(C)C(C)(C)C | > 200 | > 200 | > 200 | ≥ 200 | 
CCOC(=O)C[C@H]1[C@@H](O[Si](C)(C)C(C)(C)C)[C@H](n2cnc3c(NC(=O)Nc4ccccc4)ncnc32)O[C@@H]1CNC(=O)NC |  |  |  |  | inhibition [20]: 37%; inhibition [21]: 35%; inhibition [22]: 33%; inhibition [6]: 47%; inhibition [23]: 40%; inhibition [24]: 34%; inhibition [25]: 38%; inhibition [26]: 31%; inhibition [27]: 31%; inhibition [17]: 31%
CNC(=O)NC[C@H]1O[C@@H](n2cnc3c(NC(=O)Nc4ccc(OC)cc4)ncnc32)[C@H](O[Si](C)(C)C(C)(C)C)[C@@H]1O[Si](C)(C)C(C)(C)C | 3.8 (≈ 5.42 µM) | 5.8 (≈ 8.27 µM) | 5.2 (≈ 7.42 µM) | 2.6 (≈ 3.71 µM) | 
CNC(=O)OC[C@H]1O[C@@H](n2cnc3c(NC(=O)Nc4ccc([N+](=O)[O-])cc4)ncnc32)[C@H](O[Si](C)(C)C(C)(C)C)[C@@H]1O[Si](C)(C)C(C)(C)C | 7.7 (≈ 10.7 µM) | 24 (≈ 33.5 µM) | 15 (≈ 20.9 µM) | 1.5 (≈ 2.09 µM) | 
CCCNC(=O)Nc1ncnc2c1ncn2[C@@H]1O[C@H](CNC(=O)NC)[C@@H](O[Si](C)(C)C(C)(C)C)[C@H]1O[Si](C)(C)C(C)(C)C | 3.9 (≈ 6.12 µM) | 4.7 (≈ 7.38 µM) | 4.4 (≈ 6.91 µM) | 3.3 (≈ 5.18 µM) | 
CCCCCCNC(=O)Nc1ncnc2c1ncn2[C@@H]1O[C@H](COC(=O)NC)[C@@H](O[Si](C)(C)C(C)(C)C)[C@H]1O[Si](C)(C)C(C)(C)C | > 200 | > 200 | 175 (≈ 257 µM) | 88 (≈ 129 µM) | 
CNC(=O)NC[C@H]1O[C@@H](n2cnc3c(NC(=O)Nc4cccc(I)c4)ncnc32)[C@H](O[Si](C)(C)C(C)(C)C)[C@@H]1O[Si](C)(C)C(C)(C)C | 38 (≈ 47.7 µM) |  | 182 (≈ 228 µM) | 21 (≈ 26.4 µM) | 
CNC(=O)NC[C@H]1O[C@@H](n2cnc3c(NC(=O)Nc4ccc(Cl)cc4)ncnc32)[C@H](O[Si](C)(C)C(C)(C)C)[C@@H]1O[Si](C)(C)C(C)(C)C | 5.6 (≈ 7.94 µM) | 33 (≈ 46.8 µM) | 14 (≈ 19.8 µM) | 3.4 (≈ 4.82 µM) | 
